From PubChem BioAssay
Rows were chosen to be rich in hits. Some 5.1% of all compounds tested hit in one or more screens of this group.
APP 5'UTR act = APP 5'UTR luciferase reporter activation. SH-SY5Y APP 5'UTR luciferase reporter, luminescence; zero percent = DMSO vehicle wells. activation, % at 2 µM. 1% of 190,000 active. AID 1276;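 active = activation above a set limit, based on mean plus 3 SD of controls, cut at about 140% in these data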
STAT3 blocker = reduces IL-6 driven STAT3 reporter signal; U3A cells, IL-6 STAT3-luciferase reporter, luminescence; host cell line lacks STAT1; inhibition, % at 5.5 µM; 0.89% of 190,000 active; AID 862;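 active = inhibition above the mean inhibition across all screened compounds plus 3 SD, cut at about 44% in these data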
NF-kB expr up = NF-kB expression increase, human neuronal cells; NF-kB reporter expression; active compounds read high; fold change at 12.5 µM; 1.6% of 190,000 active; in the data active = fold change above about 3.3
STAT1 activator = increases IFN-gamma driven STAT1 reporter signal; activation (% of control), % at 5.5 µM; AID 932; NIH 3T3 STAT1-luciferase reporter, luminescence; 100% = IFN-gamma alone, no compound; 2.6% of 200,000 active;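 active = activation above the screen-wide mean activation plus 3 SD, cut at about 130% in these data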
STAT3 activator = activators of IL-6 induced STAT3 signaling. 0.91% of 190,000 active. activation (% of control), % at 5.6 µM. U3A cells, IL-6 STAT3-luciferase reporter, luminescence; 100% = signal with IL-6 EC80 alone;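 active = activation above the screen-wide mean of compound activation plus 3 SD, cut at about 130% in these data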
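Test system: STAT3-luciferase reporter U3A cells; Detection: reporter luminescence signal; Times: 1 h compound pre-exposure, 6 h IL-6 stimulation, 37 °C; Benchmarks: IL-6-only high control; Also added: IL-6 stimulus at 33 ng/mL final.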
STAT1 inh = inhibitors of IFN-gamma induced STAT1 signaling | inhibition, % at 5.5 µM | 0.35% of 200,000 active | NIH 3T3 STAT1-luciferase reporter, luminescence;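 active = inhibition above a set limit, the mean inhibition across all tested compounds plus 3 SD, cut at about 34% in these data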
STAT1 activ conf = confirmation of STAT1 signaling activators. shares compounds with STAT1 activator. NIH 3T3 STAT1-luciferase reporter, IFN-gamma potentiation, luminescence; 100% = IFN-gamma EC80 alone, no compound. activation (% of control), % at 5.7 µM. 97% of 1,200 active. AID 1262;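 active = activation above a set limit carried over from the earlier primary STAT1 screen, cut at about 140% in these data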
NFkB act STAT1ct = NF-kappaB activation in STAT1 activator counter-screen; shares compounds with STAT1 activator; AID 1306; HEK293T NF-kB luciferase reporter, TNF-alpha stimulated, luminescence; 100% = TNF-alpha with vehicle only; activation (% of control), % at 5.7 µM; 43% of 1,200 active;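 active = activation above the mean of solvent-only control wells plus 3 SD, set per campaign, cut at about 130% in these data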;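 note: TNF-alpha given at a submaximal dose yielding about 80% of full reporter signal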
STAT3 act STAT1c = activates human STAT3, counter-screen to STAT1 activators; shares compounds with STAT1 activator; U3A cells STAT3-luciferase reporter, IL-6, luminescence; cells lack STAT1; 100 = IL-6 alone, no compound effect; activation (% of control), % at 5.7 µM; 46% of 1,200 active; AID 1316;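 active = activation above the solvent-only control well mean plus 3 SD, set per plate batch, cut at about 110% in these data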;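 note: higher means more STAT3 reporter activation so hits are non-selective activators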
Numbers stand for hits; n = inactive; x = not tested or not shown.

SMILES	APP 5'UTR act	STAT3 blocker	NF-kB expr up	STAT1 activator	STAT3 activator	STAT1 inh	STAT1 activ conf	NFkB act STAT1ct	STAT3 act STAT1c
CCOc1ccc(C(C)=O)cc1CSC(=N)N	n	n	x	n	n	n	x	x	x
CC(C)(C)c1ccc(OCc2nc(-c3ccccn3)no2)c(Br)c1	164	n	3.7	158	n	n	219	143	131
COc1ccc(-c2csc(-c3ccccc3)n2)c(OC)c1	195	n	12	153	n	n	227	144	144
Oc1ccc(/C=N/Nc2ccc(C(F)(F)F)cn2)cc1	n	n	4.8	168	n	n	172	n	n
Cn1cccc1/C=C1\CCC/C(=C\c2cccn2C)C1=O	143	n	6	152	n	n	228	155	n
O=c1c2c(nc3cc(-c4ccc(F)cc4)[nH]n13)CCC2	n	n	n	152	n	n	176	n	n
CN(C)c1ccc(N=C/C=C2/N(C)c3ccccc3C2(C)C)cc1	164	n	n	173	n	n	n	n	n
O=C(NC(=S)Nc1ccc(F)cc1)c1ccc2c(c1)OCCO2	213	n	n	152	n	n	211	n	n
Cc1cccc(NC(=O)c2c(C)nn(-c3ccccc3)c2Cl)c1	n	n	n	n	n	n	x	x	x
Clc1ccc2c(NCc3ccco3)ncnc2c1	n	n	n	n	n	n	x	x	x
Fc1cccc2sc(Nc3nc4cc5c(cc4s3)OCCO5)nc12	162	n	n	170	n	n	249	n	132
COc1ccccc1NC(=S)N/N=C/c1ccc(O)cc1	n	n	4	159	n	n	209	n	n
Cc1cccc(-c2cc3nc4c(c(N5CCC6(CC5)OCCO6)n3n2)CCCC4)c1	n	n	x	n	n	n	x	x	x
COc1cccc(OCCSc2nnc3sc4ccccc4n23)c1	n	n	n	n	n	n	x	x	x
COc1ccc(-n2ncc3c(NCCN4CCOCC4)ncnc32)cc1	n	n	n	n	n	n	x	x	x
Cn1/c(=N/N=C/c2ccccn2)sc2ccccc21	n	n	5.3	152	n	n	219	142	130
CC(=O)Nc1ccc(NC(=O)C2CCCN2/C=C/C(=O)C(F)(F)F)cc1 (stereo not given)	n	n	n	n	n	n	x	x	x
N#C/C(=C/c1ccc(-c2cc(C(=O)O)cc(C(=O)O)c2)o1)c1nc2ccccc2s1	n	n	n	n	n	n	x	x	x
CC(=O)c1c(C)[nH]c(C(=O)OCc2c(F)cccc2Cl)c1C	n	n	n	n	n	n	x	x	x
CNc1nc(N2CCc3ccccc32)ncc1F	n	n	5.1	167	n	n	194	139	114
COc1ccccc1-c1nc(-c2ccncc2)no1	n	n	n	159	n	n	188	n	111
COc1ccc2cc(-c3nc4ccccc4n3C)c(=O)oc2c1	n	n	3.4	155	n	n	169	n	117
COc1cc(NC(=O)c2ccccc2Cl)ccc1NC(=O)c1cccs1	n	n	n	153	n	n	181	134	n
Cc1ccccc1NC(=O)Cn1nnc2ccccc21	n	n	n	n	n	n	x	x	x
Clc1ccc(OCc2nc(-c3ccncc3)no2)c(Cl)c1	144	n	5.8	174	n	n	230	142	116
SMILES	APP 5'UTR act	STAT3 blocker	NF-kB expr up	STAT1 activator	STAT3 activator	STAT1 inh	STAT1 activ conf	NFkB act STAT1ct	STAT3 act STAT1c
COC(=O)C(C)N1C(=O)S/C(=C/c2cc(C)n(-c3ccccn3)c2C)C1=O (stereo not given)	n	n	3.6	152	n	n	173	133	116
COC(=O)CCCCCC(CCC(=O)OC)NC(C)=O (stereo not given)	n	n	n	n	n	n	x	x	x
COc1ccc(N(Cc2cc(=O)[nH]c3ccccc23)C(=O)c2ccco2)cc1	n	n	n	n	n	n	x	x	x
N#C/C(=C\c1ccco1)c1nc2ccccc2s1	138	n	n	173	n	n	218	n	142
COc1ccc(C2=NOC(C(=O)N3CCOCC3)C2)cc1OC (stereo not given)	n	n	n	n	n	n	x	x	x
O=C(Nc1ccccc1)Nc1ccc2ocnc2c1	n	n	n	n	n	n	x	x	x
CC(=O)c1sc(NC(=O)c2ccccc2F)nc1-c1ccccc1	141	n	n	154	n	n	171	n	n
Cc1cccc(NC(=S)NNC(=O)c2csc(C(C)C)c2)c1	n	n	n	n	n	n	x	x	x
COc1cccc(C(=O)COc2ccccc2-c2ccccc2)c1	n	n	n	n	n	n	x	x	x
CC(=O)c1cccc(N/C=C\C(=O)c2ccc(C)cc2)c1	155	n	6.7	180	n	n	211	n	n
CC(C)(C)c1ccc(OCCn2ccccc2=O)cc1	n	n	5.5	177	n	n	197	n	117
C=CCn1c(SCC(=O)Nc2ncc(Cc3ccc(C)c(Cl)c3)s2)nnc1-c1ccncc1	n	n	n	n	n	n	x	x	x
Cc1ccc(-c2nc(Nc3ccccc3)n[nH]2)cc1	188	n	10	193	n	n	290	153	122
Cc1ccc(C(=O)N/C(=C\c2ccccc2)C(=O)NCCCn2ccnc2)cc1	n	n	n	n	n	n	x	x	x
CCOc1ccc(/C=N/Nc2ccccn2)cc1OC	n	n	n	155	n	n	154	n	n
CCCS(=O)(=O)N1CCN=C1SCc1cccc(C)c1	n	n	n	n	n	n	x	x	x
Cc1ccc2ncccc2c1NS(=O)(=O)c1ccccc1	n	n	n	n	n	n	x	x	x
Cc1ccccc1Nc1nc(N)nc(CSc2ccc(F)cc2)n1	168	n	6	156	n	n	195	n	125
O=S1(=O)N=C(Nc2nc3c(s2)CCCC3)c2ccccc21	n	n	6.2	152	n	n	194	n	126
Cc1cc(C)n(-c2ccc(C(=O)Nc3nnc(C)s3)cc2)n1	n	n	n	n	n	n	x	x	x
O=C1CC(N2CCSCC2)C(=O)N1c1cccc(Cl)c1 (stereo not given)	n	n	n	n	n	n	x	x	x
O=C(Nc1ncc(Cc2ccccc2)s1)c1cccs1	194	n	8.4	154	n	n	276	142	122
